In ChEMBL document CHEMBL1138590, “Discovery of novel dihydro-9,10-ethano-anthracene carboxamides as glucocorticoid receptor modulators” (Bioorg Med Chem Lett, 2009):

How the values were obtained:
Glucocorticoid receptor [1] = molecular target: T1, Glucocorticoid receptor (Homo sapiens, UniProt P04150); experiment: Displacement of FITC-dexamethasone from human recombinant glucocorticoid receptor alpha by fluorescence polarization assay
T1 sequence (P04150 whole entry): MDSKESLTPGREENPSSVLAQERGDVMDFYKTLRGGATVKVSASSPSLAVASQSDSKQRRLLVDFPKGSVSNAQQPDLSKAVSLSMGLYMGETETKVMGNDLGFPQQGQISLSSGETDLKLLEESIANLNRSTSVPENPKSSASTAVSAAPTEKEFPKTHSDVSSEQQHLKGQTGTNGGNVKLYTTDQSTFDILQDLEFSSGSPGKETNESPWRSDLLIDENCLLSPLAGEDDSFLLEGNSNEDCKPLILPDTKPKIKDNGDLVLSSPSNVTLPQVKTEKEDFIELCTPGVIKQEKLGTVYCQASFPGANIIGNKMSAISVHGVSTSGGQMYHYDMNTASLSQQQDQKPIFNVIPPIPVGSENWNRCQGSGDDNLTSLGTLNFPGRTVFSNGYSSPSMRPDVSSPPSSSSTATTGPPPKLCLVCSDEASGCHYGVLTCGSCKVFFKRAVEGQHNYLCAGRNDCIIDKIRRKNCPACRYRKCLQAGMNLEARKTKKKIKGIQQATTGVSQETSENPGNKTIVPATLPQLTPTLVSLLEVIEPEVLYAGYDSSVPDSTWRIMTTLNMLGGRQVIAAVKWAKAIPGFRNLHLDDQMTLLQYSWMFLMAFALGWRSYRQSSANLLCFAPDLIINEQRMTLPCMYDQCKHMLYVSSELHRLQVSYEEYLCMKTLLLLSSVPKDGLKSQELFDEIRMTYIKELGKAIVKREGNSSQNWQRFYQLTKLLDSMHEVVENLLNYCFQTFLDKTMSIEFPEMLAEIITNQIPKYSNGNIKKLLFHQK

Glucocorticoid receptor [2] = molecular target: T1, Glucocorticoid receptor; experiment: Transrepression activity at GR in PMA-stimulated human A549 cells assessed as inhibition of AP1 response element-induced luciferase reporter gene activity; type: cell-based
Glucocorticoid receptor [3] = molecular target: T1, Glucocorticoid receptor; experiment: Transrepression activity at GR in IL-1-beta-stimulated human A549 cells assessed as inhibition of NF-kappaB-dependent E-selectin transcription by luciferase reporter gene assay; type: cell-based
Glucocorticoid receptor [4] = molecular target: T1, Glucocorticoid receptor; experiment: Agonist activity at GR ligand binding domain expressed in human NP1 cells assessed as glucocorticoid response element transactivation by GAL4 luciferase reporter gene assay; type: cell-based
[5] = Selectivity for human recombinant glucocorticoid receptor alpha over androgen receptor
[6] = Selectivity for human recombinant glucocorticoid receptor alpha over estrogen receptor alpha
Progesterone receptor = molecular target: T2, Progesterone receptor (Homo sapiens, UniProt P06401); experiment: Displacement of […] from progesterone receptor by fluorescence polarization assay
T2 sequence (P06401 whole entry): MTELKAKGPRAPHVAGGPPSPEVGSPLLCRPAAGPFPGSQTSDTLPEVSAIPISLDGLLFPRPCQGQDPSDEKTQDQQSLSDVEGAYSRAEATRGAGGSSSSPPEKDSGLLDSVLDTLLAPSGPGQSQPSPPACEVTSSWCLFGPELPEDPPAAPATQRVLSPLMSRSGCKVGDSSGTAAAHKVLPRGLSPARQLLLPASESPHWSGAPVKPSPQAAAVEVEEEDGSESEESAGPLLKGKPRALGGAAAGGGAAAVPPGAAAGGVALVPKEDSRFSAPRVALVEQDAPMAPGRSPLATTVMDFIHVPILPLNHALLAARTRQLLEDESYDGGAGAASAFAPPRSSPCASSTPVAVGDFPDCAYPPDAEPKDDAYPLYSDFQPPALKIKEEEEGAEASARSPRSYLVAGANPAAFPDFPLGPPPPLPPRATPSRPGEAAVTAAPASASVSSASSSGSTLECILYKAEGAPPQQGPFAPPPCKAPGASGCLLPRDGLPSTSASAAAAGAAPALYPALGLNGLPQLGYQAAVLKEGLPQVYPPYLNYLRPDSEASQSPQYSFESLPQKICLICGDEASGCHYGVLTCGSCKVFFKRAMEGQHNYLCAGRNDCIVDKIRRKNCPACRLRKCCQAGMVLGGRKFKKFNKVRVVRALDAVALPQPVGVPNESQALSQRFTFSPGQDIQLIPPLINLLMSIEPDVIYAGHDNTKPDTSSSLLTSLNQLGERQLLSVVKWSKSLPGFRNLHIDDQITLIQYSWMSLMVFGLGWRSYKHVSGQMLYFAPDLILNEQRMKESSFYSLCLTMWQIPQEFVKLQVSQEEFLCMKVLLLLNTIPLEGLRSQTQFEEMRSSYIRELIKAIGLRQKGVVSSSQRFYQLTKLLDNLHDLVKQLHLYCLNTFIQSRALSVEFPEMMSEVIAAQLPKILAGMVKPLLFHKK
Outline: (§1)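 Fluorescence polarization competition binding: the test compound competes with a fluorescently labelled ligand for binding to the full-length receptor or its ligand-binding domain. IC50 is fitted from the polarization signal with a four-parameter logistic equation. Ki is derived by Cheng–Prusoff, Ki = IC50/(1 + ligand concentration/Kd). Values are means of duplicate experiments.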

Estrogen receptor = molecular target: T3, Estrogen receptor (Homo sapiens, UniProt P03372); experiment: Displacement of […] from estrogen receptor alpha by fluorescence polarization assay; outline: as §1
T3 sequence (P03372 whole entry): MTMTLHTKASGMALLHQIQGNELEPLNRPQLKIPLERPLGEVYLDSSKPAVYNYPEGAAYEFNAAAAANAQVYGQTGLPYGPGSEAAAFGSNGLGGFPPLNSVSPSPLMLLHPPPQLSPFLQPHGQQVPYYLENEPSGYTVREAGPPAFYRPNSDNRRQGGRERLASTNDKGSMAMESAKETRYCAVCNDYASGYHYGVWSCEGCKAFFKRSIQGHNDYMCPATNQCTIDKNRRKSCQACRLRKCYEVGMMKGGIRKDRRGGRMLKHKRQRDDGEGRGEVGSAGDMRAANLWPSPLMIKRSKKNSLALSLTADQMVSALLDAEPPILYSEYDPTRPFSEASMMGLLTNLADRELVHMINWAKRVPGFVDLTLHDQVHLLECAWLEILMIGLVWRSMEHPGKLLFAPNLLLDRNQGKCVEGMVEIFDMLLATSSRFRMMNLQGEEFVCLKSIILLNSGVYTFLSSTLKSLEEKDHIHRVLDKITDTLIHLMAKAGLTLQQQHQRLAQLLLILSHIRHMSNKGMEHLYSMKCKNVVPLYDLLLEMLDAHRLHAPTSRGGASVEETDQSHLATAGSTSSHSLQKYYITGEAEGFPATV

Androgen receptor = molecular target: T4, Androgen receptor (Homo sapiens, UniProt P10275); experiment: Displacement of fluorescently labeled ligand from androgen receptor by fluorescence polarization assay
T4 sequence (P10275 whole entry): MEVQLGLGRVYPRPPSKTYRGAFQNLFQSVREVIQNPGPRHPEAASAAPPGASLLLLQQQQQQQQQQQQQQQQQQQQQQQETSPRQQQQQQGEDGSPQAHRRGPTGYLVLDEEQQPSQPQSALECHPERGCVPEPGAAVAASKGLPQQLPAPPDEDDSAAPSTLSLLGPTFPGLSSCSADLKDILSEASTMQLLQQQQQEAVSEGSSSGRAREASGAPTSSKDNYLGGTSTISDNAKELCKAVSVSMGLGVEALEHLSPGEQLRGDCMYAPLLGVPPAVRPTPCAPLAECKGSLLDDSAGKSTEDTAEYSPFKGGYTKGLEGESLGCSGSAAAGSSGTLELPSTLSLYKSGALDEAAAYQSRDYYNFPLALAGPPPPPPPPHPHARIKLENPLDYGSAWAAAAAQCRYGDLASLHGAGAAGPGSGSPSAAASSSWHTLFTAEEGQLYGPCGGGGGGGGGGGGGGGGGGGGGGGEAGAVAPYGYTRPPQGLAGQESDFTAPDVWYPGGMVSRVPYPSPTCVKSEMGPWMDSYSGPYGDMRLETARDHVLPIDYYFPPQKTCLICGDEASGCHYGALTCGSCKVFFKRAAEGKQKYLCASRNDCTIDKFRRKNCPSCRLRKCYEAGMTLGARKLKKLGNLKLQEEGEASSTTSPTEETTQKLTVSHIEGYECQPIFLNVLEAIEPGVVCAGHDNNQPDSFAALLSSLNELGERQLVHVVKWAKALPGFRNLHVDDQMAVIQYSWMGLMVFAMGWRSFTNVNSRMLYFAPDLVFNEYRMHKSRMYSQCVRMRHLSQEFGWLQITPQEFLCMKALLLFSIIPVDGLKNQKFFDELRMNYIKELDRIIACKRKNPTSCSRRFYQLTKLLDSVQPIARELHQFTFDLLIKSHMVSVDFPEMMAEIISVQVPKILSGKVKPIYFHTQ

[7] = molecular target: T5, Mineralocorticoid receptor (Homo sapiens) (UniProt P08235); experiment: Antagonist activity at mineralocorticoid receptor in human A549 cells assessed as inhibition of 1.25 nM aldosterone-induced effect at 0.1 uM; type: functional, cell-based
T5 sequence (whole entry): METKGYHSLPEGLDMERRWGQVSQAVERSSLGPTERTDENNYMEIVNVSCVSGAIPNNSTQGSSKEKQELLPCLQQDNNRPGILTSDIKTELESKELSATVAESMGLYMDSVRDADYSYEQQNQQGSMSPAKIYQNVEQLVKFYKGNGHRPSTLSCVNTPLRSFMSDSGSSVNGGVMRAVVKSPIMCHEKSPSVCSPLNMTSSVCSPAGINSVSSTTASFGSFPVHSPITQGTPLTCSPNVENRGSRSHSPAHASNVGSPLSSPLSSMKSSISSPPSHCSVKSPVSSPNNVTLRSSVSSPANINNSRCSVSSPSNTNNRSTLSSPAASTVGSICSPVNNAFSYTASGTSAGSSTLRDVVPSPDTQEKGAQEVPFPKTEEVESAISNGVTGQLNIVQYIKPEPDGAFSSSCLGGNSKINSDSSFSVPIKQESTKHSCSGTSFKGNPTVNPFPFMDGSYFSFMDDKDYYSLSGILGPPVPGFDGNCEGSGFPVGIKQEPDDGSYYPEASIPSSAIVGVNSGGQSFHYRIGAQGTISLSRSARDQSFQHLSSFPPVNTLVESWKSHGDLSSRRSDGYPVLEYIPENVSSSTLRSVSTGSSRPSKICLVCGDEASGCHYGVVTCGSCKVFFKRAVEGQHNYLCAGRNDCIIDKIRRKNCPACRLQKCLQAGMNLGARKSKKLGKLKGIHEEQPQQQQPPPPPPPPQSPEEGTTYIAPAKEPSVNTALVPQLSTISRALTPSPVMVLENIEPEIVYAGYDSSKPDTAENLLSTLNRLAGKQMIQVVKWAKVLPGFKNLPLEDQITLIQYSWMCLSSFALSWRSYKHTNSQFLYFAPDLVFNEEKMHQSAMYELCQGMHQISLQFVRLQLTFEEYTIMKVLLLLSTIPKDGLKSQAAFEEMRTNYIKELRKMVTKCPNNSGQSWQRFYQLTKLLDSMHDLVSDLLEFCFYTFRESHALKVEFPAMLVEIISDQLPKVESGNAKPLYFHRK

[8] = Selectivity for human recombinant glucocorticoid receptor alpha over progesterone receptor

Row | Structure (SMILES) | Ki (Glucocorticoid receptor [1]) [nM] | EC50 (Glucocorticoid receptor [2]) [nM] | EC50 (Glucocorticoid receptor [3]) [nM] | EC50 (Glucocorticoid receptor [4]) [nM] | fold change (FC) [5] | fold change (FC) [6] | Ki (Progesterone receptor) [nM] | Ki (Estrogen receptor) [nM] | Ki (Androgen receptor) [nM] | inhibition [7] [%] | fold change (FC) [8]
1 | CC12CC(C)(C(=O)Nc3nncs3)C(c3ccccc31)c1ccccc12 (single isomer, unassigned; isomer A) | 1.3 | 11.4 | 8.3 | 111 |  |  | 35 | > 5000 | 9300 |  | 
2 | Cc1cnc(NC(=O)C2(C)CC3c4ccccc4C2c2ccccc23)s1 (single isomer, unassigned; isomer A) [listing 1 of 2 here] | 4.1 | 345 |  |  |  |  | > 10000 | > 5000 | > 10000 |  | 

Now from value to molecule:

Row | Ki (Glucocorticoid receptor [1]) [nM] | EC50 (Glucocorticoid receptor [2]) [nM] | EC50 (Glucocorticoid receptor [3]) [nM] | EC50 (Glucocorticoid receptor [4]) [nM] | fold change (FC) [5] | fold change (FC) [6] | Ki (Progesterone receptor) [nM] | Ki (Estrogen receptor) [nM] | Ki (Androgen receptor) [nM] | inhibition [7] [%] | fold change (FC) [8] | Structure (SMILES)
3 | 2.9 | 268 | 30.7 | > 10000 | > 1000 | > 1000 |  |  |  |  |  | CC1(C(=O)Nc2nccs2)CC2c3ccccc3C1c1ccccc12 (configuration not stated)
4 | 1 | 5.3 | 1.4 | 117 |  |  | 31 | > 5000 | 2900 |  |  | CC12CC(C)(C(=O)Nc3nccs3)C(c3ccccc31)c1ccccc12 (stereo in doubt; 17a)
5 |  |  |  |  |  |  |  |  |  | 5 | > 2500 | Cc1cnc(NC(=O)C2(C)CC3c4ccccc4C2c2ccccc23)s1 (single isomer, unassigned; isomer A) [listing 2 of 2 here]
